In ChEMBL document CHEMBL1155675, “New triterpenoid sulfates from the red alga Tricleocarpa fragilis” (J Nat Prod, 2000):

Assays:
[1] = test system: Artemia; experiment: Toxicity against brine shrimp assessed as immobilization at 17 ug/ml; format: organism-based; settings: in vivo
Summary of the method: (§1)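 Brine shrimp immobilization was scored in a 96-well plate format and reported as percent immobilization with 90% confidence intervals. Where both monovalent and divalent cation salts of a sulfate were isolated, the divalent cation salt was the one tested.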

[2] = test system: P388; experiment: Cytotoxicity against mouse P388 cells; format: functional, cell-based
[3] = test system: A549; experiment: Cytotoxicity against human A549 cells; format: functional, cell-based
[4] = Cytotoxicity against human MEL28 cells; format: functional, cell-based; settings: SK-MEL-28
[5] = test system: HT-29; experiment: Cytotoxicity against human HT29 cells; format: functional, cell-based
[6] = test system: Artemia; experiment: Toxicity against brine shrimp assessed as immobilization at 50 ug/ml; format: organism-based; settings: in vivo; summary of the method: as §1

SMILES	Activity [1]	IC50 [2]	IC50 [3]	IC50 [4]	IC50 [5]	Activity [6]
COC(=O)[C@]1(C)[C@@H](OS(=O)(=O)O)CC[C@]23C[C@]24CC[C@]2(C)[C@@H]([C@H](C)C[C@@H](O)C=C(C)C)CC[C@@]2(C)[C@@H]4CC[C@@H]13	55.7%	> 10 µg/mL	> 10 µg/mL	> 10 µg/mL	> 10 µg/mL	
COC(=O)[C@]1(C)[C@@H](OS(=O)(=O)O)CC[C@]23C[C@]24CC[C@]2(C)[C@@H]([C@H](C)CC(=O)C=C(C)C)CC[C@@]2(C)[C@@H]4CC[C@@H]13		> 10 µg/mL	> 10 µg/mL	> 10 µg/mL	> 10 µg/mL	
CC(C)=C[C@H](O)C[C@@H](C)[C@H]1CC[C@@]2(C)[C@@H]3CC[C@H]4[C@](C)(CO)[C@@H](OS(=O)(=O)O)CC[C@@]45C[C@@]35CC[C@]12C	47.1%	> 10 µg/mL	> 10 µg/mL	> 10 µg/mL	> 10 µg/mL	
CC(C)=CC(=O)C[C@@H](C)[C@H]1CC[C@@]2(C)[C@@H]3CC[C@H]4[C@](C)(CO)[C@@H](OS(=O)(=O)O)CC[C@@]45C[C@@]35CC[C@]12C		> 2 µg/mL	> 2 µg/mL	> 2 µg/mL	> 2 µg/mL	
CC(C)=C[C@H](O)C[C@@H](C)[C@H]1CC[C@@]2(C)[C@@H]3CC[C@H]4C(C)(C)[C@@H](OS(=O)(=O)O)CC[C@@]45C[C@@]35CC[C@]12C		> 2 µg/mL	> 2 µg/mL	> 2 µg/mL	> 2 µg/mL	
CC(C)=CC(=O)C[C@@H](C)[C@H]1CC[C@@]2(C)[C@@H]3CC[C@H]4C(C)(C)[C@@H](OS(=O)(=O)O)CC[C@@]45C[C@@]35CC[C@]12C		> 10 µg/mL	> 10 µg/mL	> 10 µg/mL	> 10 µg/mL	
COC(=O)[C@@H]1[C@@H](OS(=O)(=O)O)CC[C@]23C[C@]24CC[C@]2(C)[C@@H]([C@H](C)C[C@@H](O)C=C(C)C)CC[C@@]2(C)[C@@H]4CC[C@@H]13		> 1 µg/mL	> 1 µg/mL	> 1 µg/mL	> 1 µg/mL	39.1%
COC(=O)[C@@H]1[C@@H](OS(=O)(=O)O)CC[C@]23C[C@]24CC[C@]2(C)[C@@H]([C@H](C)CC(=O)C=C(C)C)CC[C@@]2(C)[C@@H]4CC[C@@H]13		> 1 µg/mL	> 1 µg/mL	> 1 µg/mL	> 1 µg/mL	
COC(=O)[C@@H]1[C@@H](OS(=O)(=O)O)CC[C@]2(C)C3=C(CC[C@@H]12)[C@]1(C)CC[C@H]([C@H](C)C[C@@H](O)C=C(C)C)[C@@]1(C)CC3		> 2 µg/mL	> 2 µg/mL	> 2 µg/mL	> 2 µg/mL	
COC(=O)[C@@H]1[C@@H](OS(=O)(=O)O)CC[C@]2(C)C3=C(CC[C@@H]12)[C@]1(C)CC[C@H]([C@H](C)CC(=O)C=C(C)C)[C@@]1(C)CC3		> 1 µg/mL	> 1 µg/mL	> 1 µg/mL	> 1 µg/mL	35.5%
COC(=O)[C@]1(C)[C@@H](OS(=O)(=O)[O-])CC[C@]23C[C@]24CC[C@]2(C)[C@@H]([C@H](C)CC(=O)C=C(C)C)CC[C@@]2(C)[C@@H]4CC[C@@H]13.COC(=O)[C@]1(C)[C@@H](OS(=O)(=O)[O-])CC[C@]23C[C@]24CC[C@]2(C)[C@@H]([C@H](C)CC(=O)C=C(C)C)CC[C@@]2(C)[C@@H]4CC[C@@H]13.[Ca+2]		> 10 µg/mL	> 10 µg/mL	> 10 µg/mL	> 10 µg/mL	
COC(=O)[C@]1(C)[C@@H](OS(=O)(=O)[O-])CC[C@]23C[C@]24CC[C@]2(C)[C@@H]([C@H](C)CC(=O)C=C(C)C)CC[C@@]2(C)[C@@H]4CC[C@@H]13.COC(=O)[C@]1(C)[C@@H](OS(=O)(=O)[O-])CC[C@]23C[C@]24CC[C@]2(C)[C@@H]([C@H](C)CC(=O)C=C(C)C)CC[C@@]2(C)[C@@H]4CC[C@@H]13.[Mg+2]		> 10 µg/mL	> 10 µg/mL	> 10 µg/mL	> 10 µg/mL	
COC(=O)[C@]1(C)[C@@H](OS(=O)(=O)[O-])CC[C@]23C[C@]24CC[C@]2(C)[C@@H]([C@H](C)CC(=O)C=C(C)C)CC[C@@]2(C)[C@@H]4CC[C@@H]13.[Na+]		> 10 µg/mL	> 10 µg/mL	> 10 µg/mL	> 10 µg/mL	
